Columns and labels:
[1] = Cmax in female CD-1 mouse at 5 mg/kg, po measured for 480 mins by LC-MS/MS analysis; type: ADME, organism-based; parameters: dose 5 mg/kg, time 480 min, route po; details: in vivo
Summary of the method: (§1)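 Female (or male, as per line) CD-1 mice, 3 per time point, given a single 5 mg/kg dose in 10% Kolliphor EL in saline (injections) or water (oral). Blood sampled 5–480 min; plasma extracted with CH₃CN and quantified by LC-MS/MS (ESI+, m/z 251.20) against a calibration curve in extracted plasma; parameters by non-compartmental analysis.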

[2] = AUC in female CD-1 mouse at 5 mg/kg, po measured for 480 mins by LC-MS/MS analysis; type: ADME, organism-based; parameters: dose 5 mg/kg, time 480 min, route po; details: in vivo; summary of the method: as §1
[3] = Tmax in female CD-1 mouse at 5 mg/kg, ip measured for 480 mins by LC-MS/MS analysis; type: ADME, organism-based; details: in vivo
Summary of the method: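 Female (IP, SC, PO) or male (PO) CD-1 mice received 5 mg/kg in 10% Kolliphor EL vehicle, 3 mice per time point. Plasma was sampled at 5, 15, 30, 60, 120, 360 and 480 min, acetonitrile-extracted and quantified by LC-MS/MS against a calibration in extracted plasma. Tmax was the time of the observed maximum concentration.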

[4] = Clearance in male CD-1 mouse at 5 mg/kg, iv measured for 480 mins by LC-MS/MS analysis; type: ADME, organism-based; details: in vivo; summary of the method: as §1
[5] = Clearance in male CD-1 mouse at 5 mg/kg, po measured for 480 mins by LC-MS/MS analysis; type: ADME, organism-based; details: in vivo; summary of the method: as §1
U2OS = test: Cytotoxicity against human U2OS cells with HSD17B11 knockout complemented with HSD17B13-GFP assessed as cell viability at 1 uM incubated for 72 hrs by SRB assay relative to control; type: functional; details: read-out: Activity
Summary of the method: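 U2OS HSD17B11-KO cells stably complemented with GFP, HSD17B11-GFP or HSD17B13-GFP, exposed to 1 μM compound for 72 h in complete medium; viability read by SRB assay, in three independent experiments.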

Cmax [1]: 200 nM | AUC at 8 h [2]: 57.2 ng·h/mL | Tmax [3]: 5 min | clearance [4]: 108 mL/min/kg | CL/F [5]: 1760 mL/min/kg
SMILES: C#C[C@H](O)C#Cc1ccc(CCCCCCCC)cc1
viability at 1 µM (U2OS): 0%

From ChEMBL document CHEMBL5370613, “Phenyl dialkynylcarbinols, a Bioinspired Series of Synthetic Antitumor Acetylenic Lipids” (J Med Chem, 2023)
